Experimental data reported in ChEMBL document CHEMBL2440012, “Design, synthesis and anticonvulsant properties of new N-Mannich bases derived from 3-phenylpyrrolidine-2,5-diones” (Bioorg Med Chem, 2013).
The source made the active and inactive calls. No cut-off for these calls is given here.

Key:
Rattus norvegicus [1] = assay: Anticonvulsant activity in albino Sprague-Dawley rat assessed as protection against maximal electroshock-induced seizures at 30 mg/kg, po measured after 0.25 hr; format: functional
Procedure, shortened: (§1)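 Male Sprague-Dawley rats, four per group, dosed p.o. at 30 mg/kg in 0.5% methylcellulose/water suspension; MES test at 0.25, 0.5, 1, 2 and 4 h, motor impairment examined in parallel; number of rats out of four protected.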

Rattus norvegicus [2] = assay: Anticonvulsant activity in albino Sprague-Dawley rat assessed as protection against maximal electroshock-induced seizures at 30 mg/kg, po measured after 2 hrs; format: functional; procedure, shortened: as §1
Mus musculus [3] = assay: Anticonvulsant activity in albino CF1 mouse assessed as assessed as protection against 6 Hz psychomotor seizure at 75 mg/kg, ip after 1 hr by minimal clonic seizure test; format: functional; conditions: route intraperitoneal
Procedure, shortened: (§2)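 Male CF-1 mice, groups of four, dosed ip in 0.5% methylcellulose/water suspension, then challenged by 6-Hz corneal stimulation at 32 mA (0.2 ms pulses, 3 s, constant current) at 0.25, 0.5, 1, 2 or 4 h; count of mice out of four protected from stunned posture/clonic seizure.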

Mus musculus [4] = assay: Neurotoxicity in ip dosed albino CF1 mouse assessed as minimum motor impairment in half or more animals measured after 0.5 hrs by rotorod test; format: toxicity, organism-based; conditions: in vivo
Procedure, shortened: (§3)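 Male CF-1 mice given ip suspension in 0.5% methylcellulose/water at 30, 100 and 300 mg/kg; MES, scPTZ (pentylenetetrazole 85 mg/kg sc, CD97 dose for clonic seizures ≥5 s) and rotarod (inability to hold balance 1 min in each of three trials) assessed at 0.5 and 4 h; value is minimum dose active in half or more animals.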

Mus musculus [5] = assay: Anticonvulsant activity in albino CF1 mouse assessed as assessed as protection against 6 Hz psychomotor seizure at 75 mg/kg, ip after 2 hrs by minimal clonic seizure test; format: functional; conditions: route intraperitoneal; procedure, shortened: as §2
Rattus norvegicus [6] = assay: Protection index, ratio of TD50 for neurotoxicity in po dosed albino Sprague-Dawley rat by rotorod test to ED50 for anticonvulsant activity in po dosed albino Sprague-Dawley rat by scPTZ test; format: functional
Procedure, shortened: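 Male Sprague-Dawley rats, compound suspended in 0.5% methylcellulose/water and given orally; tested at the time of peak effect. scPTZ: 70 mg/kg pentylenetetrazole sc; the end-point is clonic seizures lasting at least 5 s. Rotarod: motor impairment is failure to keep balance for 1 min in each of three trials. Groups of at least eight rats received several doses until at least three points fell within 10–90% effect. ED50, TD50 and 95% confidence intervals were derived by regression; PI = TD50/ED50.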

Mus musculus [7] = assay: Anticonvulsant activity in ip dosed albino CF1 mouse assessed as protection against maximal electroshock-induced seizures in half or more animals measured after 4 hrs; format: functional; conditions: read-out: MED; procedure, shortened: as §3
Rattus norvegicus [8] = assay: Anticonvulsant activity in albino Sprague-Dawley rat assessed as protection against maximal electroshock-induced seizures at 30 mg/kg, po measured after 1 hr; format: functional; procedure, shortened: as §1
Mus musculus [9] = assay: Anticonvulsant activity in albino CF1 mouse assessed as assessed as protection against 6 Hz psychomotor seizure at 75 mg/kg, ip after 0.25 hr by minimal clonic seizure test; format: functional; conditions: route intraperitoneal; procedure, shortened: as §2
Rattus norvegicus [10] = assay: Protection index, ratio of TD50 for neurotoxicity in po dosed albino Sprague-Dawley rat by rotorod test to ED50 for anticonvulsant activity in po dosed albino Sprague-Dawley rat by MES test; format: functional
Rattus norvegicus [11] = assay: Anticonvulsant activity against […] subcutaneous pentylenetetrazole-induced convulsion in po dosed albino Sprague-Dawley rat assessed as time to peak effect; format: functional
Mus musculus [12] = assay: Anticonvulsant activity in albino CF1 mouse assessed as assessed as protection against 6 Hz psychomotor seizure at 75 mg/kg, ip after 0.5 hr by minimal clonic seizure test; format: functional; conditions: route intraperitoneal; procedure, shortened: as §2
Rattus norvegicus [13] = assay: Anticonvulsant activity in albino Sprague-Dawley rat assessed as protection against maximal electroshock-induced seizures at 30 mg/kg, po measured after 4 hrs; format: functional; procedure, shortened: as §1
Mus musculus [14] = assay: Toxicity in albino CF1 mouse assessed as myoclonic jerks at 300 mg/kg, ip measured after 0.5 hr by rotorod test; format: organism-based; parameters: dose 300 mg/kg, route intraperitoneal; conditions: in vivo
Rattus norvegicus [15] = assay: Neurotoxicity in po dosed albino Sprague-Dawley rat assessed as time to peak effect by rotorod test; format: toxicity, organism-based; conditions: in vivo
Rattus norvegicus [16] = assay: Anticonvulsant activity against maximal electroshock-induced seizures in po dosed albino Sprague-Dawley rat assessed as time to peak effect; format: functional
Mus musculus [17] = assay: Anticonvulsant activity against 6 Hz psychomotor seizure in ip dosed albino CF1 mouse by minimal clonic seizure test; format: functional
Mus musculus [18] = assay: Anticonvulsant activity in albino CF1 mouse assessed as protection against subcutaneous pentylenetetrazole-induced convulsion at 300 mg/kg, ip measured after 0.5 hrs; format: functional, organism-based; parameters: dose 300 mg/kg; procedure, shortened: as §3
[19] = Neurotoxicity in po dosed albino Sprague-Dawley rat assessed as minimum motor impairment by rotorod test; format: toxicity, organism-based; conditions: in vivo
Rattus norvegicus [20] = assay: Anticonvulsant activity in po dosed albino Sprague-Dawley rat assessed as protection against subcutaneous pentylenetetrazole-induced convulsion; format: functional
Mus musculus [21] = assay: Neurotoxicity in albino CF1 mouse assessed as minimum motor impairment at 300 mg/kg, ip measured after 4 hrs by rotorod test; format: toxicity, organism-based; parameters: dose 300 mg/kg, route intraperitoneal; conditions: in vivo; procedure, shortened: as §3
Mus musculus [22] = assay: Anticonvulsant activity in ip dosed albino CF1 mouse assessed as protection against maximal electroshock-induced seizures in half or more animals measured after 0.5 hr; format: functional; conditions: read-out: MED; procedure, shortened: as §3
Rattus norvegicus [23] = assay: Anticonvulsant activity in albino Sprague-Dawley rat assessed as protection against maximal electroshock-induced seizures at 30 mg/kg, po measured after 0.5 hr; format: functional; procedure, shortened: as §1
Mus musculus [24] = assay: Protection index, ratio of TD50 for neurotoxicity in ip dosed albino CF1 mouse by rotorod test to ED50 for anticonvulsant activity in ip dosed albino CF1 mouse by 6 Hz psychomotor seizure test; format: functional
Mus musculus [25] = assay: Anticonvulsant activity against 6 Hz psychomotor seizure in ip dosed albino CF1 mouse assessed as time to peak effect by minimal clonic seizure test; format: functional
Mus musculus [26] = assay: Neurotoxicity in ip dosed albino CF1 mouse assessed as time to peak effect by rotorod test; format: toxicity, organism-based; conditions: in vivo
Rattus norvegicus [27] = assay: Anticonvulsant activity in po dosed albino Sprague-Dawley rat assessed as protection against maximal electroshock-induced seizures; format: functional
[28] = Neurotoxicity in ip dosed albino CF1 mouse by rotorod test; format: toxicity, organism-based; conditions: in vivo
Mus musculus [29] = assay: Anticonvulsant activity in albino CF1 mouse assessed as assessed as protection against 6 Hz psychomotor seizure at 75 mg/kg, ip after 4 hrs by minimal clonic seizure test; format: functional; conditions: route intraperitoneal; procedure, shortened: as §2
Mus musculus [30] = assay: Anticonvulsant activity against […] psychomotor seizure in ip dosed albino CF1 mouse assessed as time to peak effect by minimal clonic seizure test; format: functional
Rattus norvegicus [31] = assay: Anticonvulsant activity in albino rat assessed as protection against pilocarpine-induced status epilepticus at 100 mg/kg, ip measured 0.5 hrs post first stage 3 seizure; format: functional, organism-based; parameters: dose 100 mg/kg
Procedure, shortened: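 Male Sprague-Dawley rats (150–180 g) dosed ip, followed by challenge dose of pilocarpine; compound given relative to first stage III seizure (time zero or 0.5 h); outcome scored as protection or no protection, plus body-weight change 24 h after first stage III seizure.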

Mus musculus [32] = assay: Anticonvulsant activity in albino CF1 mouse assessed as assessed as protection against 6 Hz psychomotor seizure at 50 mg/kg, ip after 4 hrs by minimal clonic seizure test; format: functional; conditions: route intraperitoneal; procedure, shortened: as §2
Mus musculus [33] = assay: Anticonvulsant activity against […] psychomotor seizure in ip dosed albino CF1 mouse by minimal clonic seizure test; format: functional
Mus musculus [34] = assay: Anticonvulsant activity in ip dosed albino CF1 mouse assessed as protection against subcutaneous pentylenetetrazole-induced convulsion in half or more animals measured after 4 hrs; format: functional; conditions: albino CF1, 4 h, read-out: MED; procedure, shortened: as §3
Mus musculus [35] = assay: Anticonvulsant activity in albino CF1 mouse assessed as assessed as protection against 6 Hz psychomotor seizure at 50 mg/kg, ip after 0.25 hr by minimal clonic seizure test; format: functional; conditions: route intraperitoneal; procedure, shortened: as §2
Mus musculus [36] = assay: Anticonvulsant activity in albino CF1 mouse assessed as assessed as protection against 6 Hz psychomotor seizure at 100 mg/kg, ip after 1 hr by minimal clonic seizure test; format: functional; conditions: route intraperitoneal; procedure, shortened: as §2
Mus musculus [37] = assay: Anticonvulsant activity in albino CF1 mouse assessed as assessed as protection against 6 Hz psychomotor seizure at 100 mg/kg, ip after 0.5 hr by minimal clonic seizure test; format: functional; conditions: route intraperitoneal; procedure, shortened: as §2
Mus musculus [38] = assay: Toxicity in albino CF1 mouse assessed as sedation at 100 mg/kg, ip measured after 4 hrs by rotorod test; format: organism-based; parameters: dose 100 mg/kg, route intraperitoneal; conditions: in vivo
Mus musculus [39] = assay: Anticonvulsant activity in ip dosed albino CF1 mouse assessed as protection against subcutaneous pentylenetetrazole-induced convulsion in half or more animals measured after 0.5 hr; format: functional; conditions: albino CF1, 0.5 h, read-out: MED; procedure, shortened: as §3
Mus musculus [40] = assay: Anticonvulsant activity in albino CF1 mouse assessed as assessed as protection against 6 Hz psychomotor seizure at 100 mg/kg, ip after 2 hrs by minimal clonic seizure test; format: functional; conditions: route intraperitoneal; procedure, shortened: as §2
Mus musculus [41] = assay: Anticonvulsant activity in albino CF1 mouse assessed as assessed as protection against 6 Hz psychomotor seizure at 100 mg/kg, ip after 4 hrs by minimal clonic seizure test; format: functional; conditions: route intraperitoneal; procedure, shortened: as §2
Mus musculus [42] = assay: Anticonvulsant activity in albino CF1 mouse assessed as assessed as protection against 6 Hz psychomotor seizure at 100 mg/kg, ip after 0.25 hr by minimal clonic seizure test; format: functional; conditions: route intraperitoneal; procedure, shortened: as §2
Mus musculus [43] = assay: Anticonvulsant activity in albino CF1 mouse assessed as assessed as protection against 6 Hz psychomotor seizure at 50 mg/kg, ip after 2 hrs by minimal clonic seizure test; format: functional; conditions: route intraperitoneal; procedure, shortened: as §2
Mus musculus [44] = assay: Neurotoxicity in ip dosed albino CF1 mouse assessed as minimum motor impairment in half or more animals measured after 4 hrs by rotorod test; format: toxicity, organism-based; conditions: in vivo; procedure, shortened: as §3
Mus musculus [45] = assay: Anticonvulsant activity in albino CF1 mouse assessed as assessed as protection against 6 Hz psychomotor seizure at 50 mg/kg, ip after 1 hr by minimal clonic seizure test; format: functional; conditions: route intraperitoneal; procedure, shortened: as §2
Mus musculus [46] = assay: Anticonvulsant activity in albino CF1 mouse assessed as assessed as protection against 6 Hz psychomotor seizure at 50 mg/kg, ip after 0.5 hr by minimal clonic seizure test; format: functional; conditions: route intraperitoneal; procedure, shortened: as §2

## O=C1CC(c2ccccc2Cl)C(=O)N1CN1CCC(Cc2ccccc2)CC1 (racemic)
Rattus norvegicus [1]
  Activity: 25%
Rattus norvegicus [2]
  Activity: 25%
Mus musculus [3]
  Activity: 0%
Mus musculus [4]
  MED: 300 mg/kg
Mus musculus [5]
  Activity: 25%
Rattus norvegicus [6]
  Ratio TD50/ED50: >4.68
Mus musculus [7]
  minimal effective dose: 100 mg/kg
Rattus norvegicus [8]
  Activity: 75%
Mus musculus [9]
  Activity: 0%
Rattus norvegicus [10]
  Ratio TD50/ED50: >13.28
Rattus norvegicus [11]
  Time: 1 h
Mus musculus [12]
  Activity: 75%
Rattus norvegicus [13]
  Activity: inactive
Mus musculus [14]
  MED: 100 mg/kg
Rattus norvegicus [15]
  Time: 1 h
Rattus norvegicus [16]
  Time: 1 h
Mus musculus [17]
  ED50: 84.6 mg/kg
Mus musculus [18]
  Activity: inactive
[19]
  TD50: > 500 mg/kg
Rattus norvegicus [20]
  ED50: 107 mg/kg
Mus musculus [21]
  Activity: Non-toxic
Mus musculus [22]
  minimal effective dose: 300 mg/kg
Rattus norvegicus [23]
  Activity: 75%
Mus musculus [24]
  Ratio TD50/ED50: 3.26
Mus musculus [25]
  Time: 0.5 h
Mus musculus [26]
  Time: 0.5 h
Rattus norvegicus [27]
  ED50: 37.6 mg/kg
[28]
  TD50: 275 mg/kg
Mus musculus [29]
  Activity: 0%

## O=C1CC(c2ccccc2Cl)C(=O)N1CN1CCOCC1 (racemic)
Rattus norvegicus [1]
  Activity: inactive
Mus musculus [30]
  Time: 0.5 h
Rattus norvegicus [2]
  Activity: inactive
Rattus norvegicus [31]
  Activity: inactive
Mus musculus [32]
  Activity: 0%
Mus musculus [7]
  minimal effective dose: 100 mg/kg
Rattus norvegicus [8]
  Activity: 25%
Mus musculus [33]
  ED50: 55.6 mg/kg
Mus musculus [34]
  minimal effective dose: 300 mg/kg
Rattus norvegicus [13]
  Activity: inactive
Mus musculus [35]
  Activity: 100%
Mus musculus [17]
  ED50: 31.1 mg/kg
Mus musculus [36]
  Activity: 100%
Mus musculus [37]
  Activity: 100%
Mus musculus [38]
  MED: 300 mg/kg
Mus musculus [39]
  minimal effective dose: 100 mg/kg
Mus musculus [22]
  minimal effective dose: 100 mg/kg
Mus musculus [40]
  Activity: 100%
Rattus norvegicus [23]
  Activity: 25%
Mus musculus [41]
  Activity: 100%
Mus musculus [25]
  Time: 0.25 h
Mus musculus [42]
  Activity: 100%
Mus musculus [43]
  Activity: 75%
Mus musculus [26]
  Time: 0.25 h
Mus musculus [44]
  MED: 300 mg/kg
Mus musculus [45]
  Activity: 75%
Mus musculus [46]
  Activity: 75%
